Data on seven compounds can be found in paper PMC2923871 (Journal of Medicinal Chemistry, 2010).

Like-named read-outs stand apart in the source and are kept apart here. Some results are limits rather than exact numbers.

For data set [1] the following is noted: phosphate buffer pH 7.4; previously reported compound; cited from earlier work.
The nature of data set [2]: Pooled human liver microsomal assay. The conditions noted are these: pooled human liver microsomes, 0.5 μM compound, NADPH. The data set is classed as in vitro ADME. The procedure, abridged:
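Microsomes at 0.5 mg/mL in 50 mM potassium phosphate, pH 7.4, reaction started with excess NADPH. Aliquots at 0, 3, 6, 9, 15 and 30 min quenched in acetonitrile, internal standard added, protein spun down, UPLC-MS/MS. Rate constant from exponential decay of compound/internal standard peak-area ratio. CLi scaled by incubation volume/mg protein and 52.5 mg protein/g liver. Verapamil positive control.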

A short description of data set [3]: Chemical stability in phosphate buffer at pH 7.4. The conditions noted are these: pH 7.4, t1/2 pH 7.4, phosphate buffer pH 7.4. The data set is classed as physicochemical.
Data set [4] has as its system bloodstream form T. b. brucei BS427. The data set is described as follows: Trypanocidal activity, Alamar Blue assay. The format is cell-based.
The subject of a further data set is T. brucei. To be noted: cited from earlier work.

With `COC(=O)[C@@H](C)NP(=O)(OC[C@H]1OC(C)(C)O[C@H]1C(=O)NO)Oc1ccc([N+](=O)[O-])cc1` (stereo partly drawn) [15a], in data set [1], the half-life result is on record as “about 50 min”.
Turning to `CCOC(=O)[C@H](NP(=O)(OC[C@H]1OC(C)(C)O[C@H]1C(=O)NO)Oc1ccccc1)C(C)C` (stereo partly drawn) [15f], the “PHLM Cli” value in data set [2] is below 0.5 mL/min/g.
The same measure, in the same setting: the figure for `CCOC(=O)[C@H](NP(=O)(OC[C@H]1OC(C)(C)O[C@H]1C(=O)NO)Oc1ccc(C)cc1)C(C)C` (stereo partly drawn) [15l] is below 0.5 mL/min/g.
For the compound `COC(=O)[C@@H](C)NP(=O)(OC[C@H]1OC(C)(C)O[C@H]1C(=O)NO)Oc1cccc(C)c1C` (stereo partly drawn) [15o], the half-life in data set [3] was 30 h. The compound further had a concentration for half-maximal inhibition (IC50) in data set [4] (Trypanosoma brucei) of 270 nM.
Regarding `CCOC(=O)[C@H](NP(=O)(OC[C@H]1OC(C)(C)O[C@H]1C(=O)NO)Oc1cccc(C)c1C)C(C)C` (stereo partly drawn) [15p], the “PHLM Cli” value in data set [2] is below 0.5 mL/min/g.
For `Cc1cccc(OP(=O)(N[C@@H](C(=O)OC(C)(C)C)C(C)C)OC[C@H]2OC(C)(C)O[C@H]2C(=O)NO)c1C` (stereo partly drawn) [15q], the increase in activity entry in data set [4] (15q relative to 15a) is recorded as “more than 5000 times”.
As for `CC1(C)O[C@H](COP(=O)(O)O)[C@H](C(=O)NO)O1` [compound 1, 2,3-O-Isopropylidene-4-erythrono hydroxamate], in the data set on T. brucei (T. brucei cell culture, previously reported compounds), the EC50 was above 330000 nM. The “activity against the parasite” value in the data set with T. brucei (result in words) was “inactive”.
